From ChEMBL document CHEMBL3351805, “Giffonins A-I, antioxidant cyclized diarylheptanoids from the leaves of the hazelnut tree (Corylus avellana), source of the Italian PGI product "Nocciola di Giffoni"” (J Nat Prod, 2015)

Tests used:
Plasma [1] = experiment: Antioxidant activity in human plasma assessed as H2O2/Fe2+-induced lipid peroxidation at 10 uM after 30 mins by TBARS assay; format: functional, cell-free
In short: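 Reaction stopped on ice; TCA/HCl precipitation, centrifugation at 1200g. Supernatant boiled 15 min with thiobarbituric acid in Tris pH 7.0. A532 converted to TBARS via ε = 156 000 M⁻¹ cm⁻¹. Three independent experiments; paired Student's t test.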

Plasma [2] = experiment: Antioxidant activity in human plasma assessed as H2O2-induced lipid peroxidation at 10 uM after 30 mins by TBARS assay; format: functional, cell-free
In short: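 Fresh plasma from medication-free human donors, incubated 30 min at 37 °C with compound (final 0.1–100 μM; DMSO <0.05% final) plus 2 mM H₂O₂. Stopped on ice, then mixed with an equal volume of cold 20% TCA in 0.6 M HCl and spun. Supernatant heated 15 min with 0.12 M TBA in 0.26 M Tris pH 7.0. TBARS read at 532 nm (ε = 156 000 M⁻¹ cm⁻¹). n=3 independent experiments.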

Compound	inhibition (Plasma [1]) [%]	inhibition (Plasma [2]) [%]
COc1c2cc(c(OC)c1O)Oc1ccc(cc1)CC[C@@H](O)CC/C=C\2	28.2	16.4
COc1c2cc(c(OC)c1O)Oc1ccc(cc1)CC[C@@H](O)/C=C/C=C\2	35.5	37.6
COc1c2cc(c(OC)c1O)Oc1ccc(cc1)CCC(=O)C[C@@H](O)/C=C\2	12	12.1
COc1c2cc(c(OC)c1O)Oc1ccc(cc1)CCCC[C@@H](O)/C=C\2	30.8	20.8
COc1c2cc(c(OC)c1O)Oc1ccc(cc1)CCC(=O)CC/C=C\2	63.2	64.3
O=C1/C=C/CCc2ccc(O[C@@H]3O[C@H](CO)[C@@H](O)[C@H](O)[C@H]3O)c(c2)-c2cc(ccc2O[C@@H]2OC[C@H](O)[C@H](O)[C@H]2O)CC1	18.1	12.6
COc1cc(/C=C/C(=O)CC(=O)/C=C/c2ccc(O)c(OC)c2)ccc1O	18.6	19.2
COc1c2cc(c(OC)c1O)Oc1ccc(cc1)[C@@H](O)CC(=O)CC/C=C/2	7.3	2.2
COc1c2cc(c(OC)c1O)Oc1ccc(cc1)CCC(=O)CC/C=C/2	36.8	8.1
COc1c(O)cc2cc1Oc1ccc(cc1)CC[C@@H](O)/C=C/C=C\2	50.6	55.8
